Measurements reported in ChEMBL document CHEMBL1649090, “Discovery of (7R)-14-cyclohexyl-7-{[2-(dimethylamino)ethyl](methyl) amino}-7,8-dihydro-6H-indolo[1,2-e][1,5]benzoxazocine-11-carboxylic acid (MK-3281), a potent and orally bioavailable finger-loop inhibitor of the hepatitis C virus NS5B polymerase” (J Med Chem, 2011).

Assays:
Hepatitis C virus [1] = assay: Antiviral activity against HCV1b infected in human Huh-7 cells assessed as inhibition of viral RNA replication after 96 hrs by ELISA assay in presence of 10% fetal calf serum; assay type: functional, organism-based, Hepacivirus hominis; settings: genotype 1b, Huh-7, 96 h
Hepatitis C virus [2] = assay: Antiviral activity against HCV1b infected in human Huh-7 cells assessed as inhibition of viral RNA replication after 96 hrs by ELISA assay in presence of 50% normal human serum; assay type: functional, organism-based, Hepacivirus hominis; settings: genotype 1b, Huh-7, 96 h
Hepatitis C virus [3] = assay: Inhibition of HCV1b NS5B delta21 polymerase after 1 hr; assay type: single protein, Hepatitis C virus subtype 1b
How it was run: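 Enzyme inhibition IC50 measured on genotype 1b HCV NS5B polymerase truncated by 21 C-terminal residues (ΔC21).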

Hepatitis C virus [4] = assay: Ratio of EC50 for HCV1b to EC50 for HCV1b in presence of 50% normal human serum; assay type: functional, Hepacivirus hominis, genotype 1b
[5] = Fraction unbound in human plasma; assay type: ADME, cell-free
[6] = AUC in Sprague-Dawley rat at 3 mg/kg, po; assay type: ADME, organism-based; design: dose 3 mg/kg, route oral; settings: plasma
How it was run: (§1)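 Single-dose rat PK with the compound given as its TFA salt to Sprague-Dawley rats (n = 3) in DMSO/PEG400/water 20%/60%/20%. Dosing was 3 mg/kg iv and 3 mg/kg po.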

[7] = Volume of distribution in Sprague-Dawley rat at 3 mg/kg, iv; assay type: ADME, organism-based; design: dose 3 mg/kg, route intravenous; settings: in vivo
How it was run: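 Sprague-Dawley rats (n = 3) received a single 3 mg/kg iv dose, given as the TFA salt, in DMSO/PEG400/water 20%/60%/20%. Plasma clearance, half-life and volume of distribution were derived.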

[8] = Cmax in Sprague-Dawley rat at 3 mg/kg, po; assay type: ADME, organism-based; design: dose 3 mg/kg, route oral; settings: in vivo
How it was run: (§2)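 Sprague-Dawley rats (n = 3) received the compound as its TFA salt in DMSO/PEG400/water 20%/60%/20%, as a single iv dose of 3 mg/kg or a single oral dose of 3 mg/kg. Liver tissue and plasma concentrations were measured 6 h after the oral dose.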

[9] = Drug level in Sprague-Dawley rat liver at 3 mg/kg, po after 6 hrs; assay type: ADME, organism-based; design: dose 3 mg/kg, route oral; settings: read-out: Drug uptake; how it was run: as §2
[10] = Intrinsic clearance in dog liver microsomes assessed per mg of protein; assay type: ADME, Canis lupus familiaris, Microsome
[11] = Clearance in Sprague-Dawley rat at 3 mg/kg, iv; assay type: ADME, organism-based; design: dose 3 mg/kg, route intravenous; settings: in vivo; how it was run: as §2
[12] = Intrinsic clearance in human liver microsomes assessed per mg of protein; assay type: ADME, Microsome
[13] = Intrinsic clearance in rat liver microsomes assessed per mg of protein; assay type: ADME, Microsome
[14] = Half life in Sprague-Dawley rat at 3 mg/kg, iv; assay type: ADME, organism-based; design: dose 3 mg/kg, route intravenous; settings: in vivo; how it was run: as §2
[15] = Oral bioavailability in Sprague-Dawley rat at 3 mg/kg; assay type: ADME, organism-based; settings: in vivo; how it was run: as §1
[16] = Ratio of drug level in liver to plasma in Sprague-Dawley rat liver at 3 mg/kg, po after 6 hrs; assay type: ADME, organism-based; design: dose 3 mg/kg, route oral; how it was run: as §2

CN(C)CCO[C@H]1COc2ccccc2-c2c(C3CCCCC3)c3ccc(C(=O)O)cc3n2C1
EC50 (Hepatitis C virus [1]): 432 nM | EC50 (Hepatitis C virus [2]): 1410 nM | IC50 (Hepatitis C virus [3]): 72 nM

NCCNC1COc2ccccc2-c2c(C3CCCCC3)c3ccc(C(=O)O)cc3n2C1 (racemic)
EC50 (Hepatitis C virus [1]): 591 nM | EC50 (Hepatitis C virus [2]): 1700 nM | IC50 (Hepatitis C virus [3]): 12 nM | Ratio EC50 (Hepatitis C virus [4]): 4

CN(C)CCN1CC2(COc3ccccc3-c3c(C4CCCCC4)c4ccc(C(=O)O)cc4n3C2)C1
EC50 (Hepatitis C virus [1]): 80 nM | EC50 (Hepatitis C virus [2]): 454 nM | IC50 (Hepatitis C virus [3]): 4 nM

CC(C)N1CC2(COc3ccccc3-c3c(C4CCCCC4)c4ccc(C(=O)O)cc4n3C2)C1
EC50 (Hepatitis C virus [1]): 338 nM | EC50 (Hepatitis C virus [2]): 590 nM | IC50 (Hepatitis C virus [3]): 30 nM

CN1CCC(NC2COc3ccccc3-c3c(C4CCCCC4)c4ccc(C(=O)O)cc4n3C2)CC1 (racemic)
EC50 (Hepatitis C virus [1]): 224 nM | EC50 (Hepatitis C virus [2]): 1130 nM | IC50 (Hepatitis C virus [3]): 21 nM | Ratio EC50 (Hepatitis C virus [4]): 4

CN(CCN1CCOCC1)C1COc2ccccc2-c2c(C3CCCCC3)c3ccc(C(=O)O)cc3n2C1 (racemic)
EC50 (Hepatitis C virus [1]): 90 nM | EC50 (Hepatitis C virus [2]): 312 nM | IC50 (Hepatitis C virus [3]): 10 nM

CN(C)CC(=O)NC1COc2ccccc2-c2c(C3CCCCC3)c3ccc(C(=O)O)cc3n2C1 (racemic)
EC50 (Hepatitis C virus [1]): 170 nM | EC50 (Hepatitis C virus [2]): 1430 nM | IC50 (Hepatitis C virus [3]): 47 nM

CN(C)C(=O)CNC1COc2ccccc2-c2c(C3CCCCC3)c3ccc(C(=O)O)cc3n2C1 (racemic)
EC50 (Hepatitis C virus [1]): 766 nM | EC50 (Hepatitis C virus [2]): > 5000 nM | IC50 (Hepatitis C virus [3]): 51 nM

CN(C)CC(=O)N(C)C1COc2ccccc2-c2c(C3CCCCC3)c3ccc(C(=O)O)cc3n2C1 (stereo not drawn)
EC50 (Hepatitis C virus [1]): 73 nM | EC50 (Hepatitis C virus [2]): 743 nM | IC50 (Hepatitis C virus [3]): 31 nM | Ratio EC50 (Hepatitis C virus [4]): 10 | fraction unbound [5]: 0.005

CNC1COc2ccccc2-c2c(C3CCCCC3)c3ccc(C(=O)O)cc3n2C1 (racemic)
EC50 (Hepatitis C virus [1]): 1030 nM | EC50 (Hepatitis C virus [2]): 4980 nM | IC50 (Hepatitis C virus [3]): 51 nM

O=C(O)c1ccc2c(C3CCCCC3)c3n(c2c1)CCCc1ccccc1-3
EC50 (Hepatitis C virus [1]): 10400 nM | IC50 (Hepatitis C virus [3]): 35 nM

CN(C)CCN1CCn2c(c(C3CCCCC3)c3ccc(C(=O)O)cc32)-c2ccccc2C1
AUC [6]: 0.7 µM·h | IC50 (Hepatitis C virus [3]): 27 nM | Vd [7]: 5.1 L/kg | Cmax [8]: 200 nM | concentration at 6 h [9]: 640 nM | microsomal CLint [10]: 26 µL/min/mg | clearance [11]: 61 mL/min/kg | microsomal CLint [12]: 5 µL/min/mg | microsomal CLint [13]: 100 µL/min/mg | half-life [14]: 1.6 h

CN1CCN(C2COc3ccccc3-c3c(C4CCCCC4)c4ccc(C(=O)O)cc4n3C2)CC1 (racemic)
EC50 (Hepatitis C virus [1]): 120 nM | EC50 (Hepatitis C virus [2]): 361 nM | IC50 (Hepatitis C virus [3]): 10 nM

CN(C)C1COc2ccccc2-c2c(C3CCCCC3)c3ccc(C(=O)O)cc3n2C1 (racemic)
EC50 (Hepatitis C virus [1]): 570 nM | EC50 (Hepatitis C virus [2]): 2110 nM | IC50 (Hepatitis C virus [3]): 32 nM | Ratio EC50 (Hepatitis C virus [4]): 4

CCN(CCN(C)C)C1COc2ccccc2-c2c(C3CCCCC3)c3ccc(C(=O)O)cc3n2C1 (racemic)
EC50 (Hepatitis C virus [1]): 153 nM | EC50 (Hepatitis C virus [2]): 1030 nM | IC50 (Hepatitis C virus [3]): 11 nM | Ratio EC50 (Hepatitis C virus [4]): 7

COCCNC1COc2ccccc2-c2c(C3CCCCC3)c3ccc(C(=O)O)cc3n2C1 (racemic)
EC50 (Hepatitis C virus [1]): 2480 nM | IC50 (Hepatitis C virus [3]): 63 nM

O=C(O)c1ccc2c(C3CCCCC3)c3n(c2c1)CCCOc1ccccc1-3
EC50 (Hepatitis C virus [1]): 2740 nM | IC50 (Hepatitis C virus [3]): 42 nM

COc1ccc2c(c1)[C@H]1[C@@H](CCN1CCN(C)C)Cn1c-2c(C2CCCCC2)c2ccc(C(=O)O)cc21
EC50 (Hepatitis C virus [1]): 29 nM | IC50 (Hepatitis C virus [3]): 4 nM

CN(C)CCCNC1COc2ccccc2-c2c(C3CCCCC3)c3ccc(C(=O)O)cc3n2C1 (racemic)
EC50 (Hepatitis C virus [1]): 258 nM | EC50 (Hepatitis C virus [2]): 1370 nM | IC50 (Hepatitis C virus [3]): 17 nM | Ratio EC50 (Hepatitis C virus [4]): 4

CC(C)N1CC[C@H](N2CCn3c(c(C4CCCCC4)c4sc(C(=O)O)cc43)-c3ccccc3C2)C1
EC50 (Hepatitis C virus [1]): 150 nM | IC50 (Hepatitis C virus [3]): 19 nM

CN(C)CCN(C)[C@@H]1COc2ccccc2-c2c(C3CCCCC3)c3ccc(C(=O)O)cc3n2C1
EC50 (Hepatitis C virus [1]): 338 nM | EC50 (Hepatitis C virus [2]): 1680 nM | IC50 (Hepatitis C virus [3]): 35 nM | Ratio EC50 (Hepatitis C virus [4]): 3

CN(C)CCN(C)C1COc2ccccc2-c2c(C3CCCCC3)c3ccc(C(=O)O)cc3n2C1 (racemic)
EC50 (Hepatitis C virus [1]): 73 nM | EC50 (Hepatitis C virus [2]): 313 nM | IC50 (Hepatitis C virus [3]): 15 nM | fraction unbound [5]: 0.027

CC(C)N(CCN(C)C)C1COc2ccccc2-c2c(C3CCCCC3)c3ccc(C(=O)O)cc3n2C1 (racemic)
EC50 (Hepatitis C virus [1]): 138 nM | EC50 (Hepatitis C virus [2]): 1200 nM | IC50 (Hepatitis C virus [3]): 34 nM | Ratio EC50 (Hepatitis C virus [4]): 7

CNCCN(C)C1COc2ccccc2-c2c(C3CCCCC3)c3ccc(C(=O)O)cc3n2C1 (racemic)
EC50 (Hepatitis C virus [1]): 83 nM | EC50 (Hepatitis C virus [2]): 550 nM | IC50 (Hepatitis C virus [3]): 9 nM

CN1CCN(CCN(C)C2COc3ccccc3-c3c(C4CCCCC4)c4ccc(C(=O)O)cc4n3C2)CC1 (racemic)
EC50 (Hepatitis C virus [1]): 66 nM | EC50 (Hepatitis C virus [2]): 581 nM | IC50 (Hepatitis C virus [3]): 8 nM | Ratio EC50 (Hepatitis C virus [4]): 9 | fraction unbound [5]: 0.011

CN(C)CCO[C@@H]1COc2ccccc2-c2c(C3CCCCC3)c3ccc(C(=O)O)cc3n2C1
EC50 (Hepatitis C virus [1]): 78 nM | EC50 (Hepatitis C virus [2]): 493 nM | IC50 (Hepatitis C virus [3]): 19 nM | Ratio EC50 (Hepatitis C virus [4]): 6

CN(CCN1CCCC1)C1COc2ccccc2-c2c(C3CCCCC3)c3ccc(C(=O)O)cc3n2C1 (racemic)
EC50 (Hepatitis C virus [1]): 99 nM | EC50 (Hepatitis C virus [2]): 335 nM | IC50 (Hepatitis C virus [3]): 11 nM

CN(C)CCNC1COc2ccccc2-c2c(C3CCCCC3)c3ccc(C(=O)O)cc3n2C1 (racemic)
AUC [6]: 0.9 µM·h | EC50 (Hepatitis C virus [1]): 173 nM | EC50 (Hepatitis C virus [2]): 856 nM | IC50 (Hepatitis C virus [3]): 32 nM | Vd [7]: 3.2 L/kg | bioavailability [15]: 20% | Cmax [8]: 300 nM | concentration at 6 h [9]: 1300 nM | Ratio EC50 (Hepatitis C virus [4]): 4 | microsomal CLint [10]: 7 µL/min/mg | clearance [11]: 21 mL/min/kg | microsomal CLint [12]: 5 µL/min/mg | Kp at 6 h [16]: 21 | microsomal CLint [13]: 7 µL/min/mg | half-life [14]: 3 h

CCN(CC)C1CCN(C(=O)Cn2c(-c3ccc(Cl)cc3)c(C3CCCCC3)c3ccc(C(=O)O)cc32)CC1
IC50 (Hepatitis C virus [3]): 48 nM | Kp at 6 h [16]: 16
